Data: ChEMBL document CHEMBL2440016, “Targeting the human parasite Leishmania donovani: discovery of a new promising anti-infectious pharmacophore in 3-nitroimidazo[1,2-a]pyridine series” (Bioorg Med Chem, 2013)

Tests used:
[1] = Cytotoxicity against mouse J774.1 cells after 72 hrs by MTT assay; type: cell-based
How it was run: (§1)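 Cells plated in RPMI with 10% FCS, L-glutamine and penicillin/streptomycin, 24 h at 37 °C, 6% CO2. Compound dilutions then added for 72 h. MTT 0.5 mg/mL in PBS for 2 h, formazan dissolved in DMSO, A570 with 630 nm reference. Viability taken as % of untreated control. Doxorubicin served as positive control. CC50 from the dose-response curve.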

[2] = Selectivity ratio of IC50 for Plasmodium falciparum K1 to IC50 for Leishmania donovani MHOM/IN/00/DEVI amastigotes; type: functional
Leishmania infantum = assay: Antimicrobial activity against Leishmania infantum MCAN/ES/98/LLM-877 promastigotes after 72 hrs by MTT assay; type: functional, organism-based; settings: MCAN/ES/98/LLM-877, 72 h
How it was run: (§2)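 Log-phase promastigotes in Schneider's medium with 20% FCS, 2 mM L-glutamine and penicillin/streptomycin, at 10⁶ parasites/mL. Compound dilutions run in duplicate, final DMSO <0.5%, 72 h at 27 °C. MTT 0.5 mg/mL for 6 h at 27 °C, formazan dissolved in DMSO, A570.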

[3] = (§3) Cytotoxicity against human HepG2 cells after 72 hrs by MTT assay; type: cell-based; settings: HepG2 cells; how it was run: as §1
Leishmania donovani [4] = assay: Antimicrobial activity against Leishmania donovani MHOM/IN/00/DEVI promastigotes after 72 hrs by MTT assay; type: functional, organism-based; how it was run: as §2
[5] = Selectivity ratio of IC50 for Plasmodium falciparum K1 to IC50 for Leishmania donovani MHOM/IN/00/DEVI promastigotes; type: functional
Leishmania donovani [6] = assay: Antimicrobial activity against Leishmania donovani MHOM/IN/00/DEVI amastigotes infected in mouse J774.1 cells after 120 hrs by microscopic analysis; type: functional, organism-based; settings: J774.1, 120 h
How it was run: (§4)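 J774A.1 macrophages seeded at 5x10⁴ cells/mL, 24 h at 37 °C, 6% CO2. L. donovani promastigotes acidified 24 h at 27 °C in Schneider 20% FCS pH 5.4, then used to infect at 10:1 for 24 h. Compounds added in duplicate, final DMSO <0.5%, 120 h at 37 °C. Cells methanol-fixed and Giemsa-stained, ≥200 cells counted for % infected. IC50 by non-linear regression, mean of three independent experiments.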

[7] = Selectivity index, ratio of CC50 for human HepG2 cells to IC50 for Leishmania donovani MHOM/IN/00/DEVI; type: functional
How it was run: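 SI = HepG2 CC50 / L. donovani IC50.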

[8] = Selectivity index, ratio of CC50 for mouse J774.1 cells to IC50 for Leishmania donovani MHOM/IN/00/DEVI; type: functional
Plasmodium falciparum = assay: Antiplasmodial activity against Plasmodium falciparum K1 infected in human erythrocytes after 72 hrs by SYBR Green I fluorescence assay; type: functional, organism-based; settings: K1, 72 h
How it was run: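 K1 strain, resistant to chloroquine, pyrimethamine and proguanil, grown in A+ human erythrocytes with RPMI 1640, HEPES, NaHCO3 and 10% A+ serum. Rings synchronized with 5% sorbitol. Compounds tested at 2% hematocrit and 1% parasitaemia, 72 h at 37 °C in 5% O2, 5% CO2, in triplicate. DNA read by SYBR Green I lysis, 15 min, ex 497/em 520 nm. IC50 from three independent experiments.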

[9] = Selectivity ratio of IC50 for Plasmodium falciparum K1 to IC50 for Leishmania infantum MCAN/ES/98/LLM-877 promastigotes; type: functional
Leishmania donovani [10] = assay: Antimicrobial activity against Leishmania donovani promastigotes; type: functional, organism-based; how it was run: as §2
Leishmania donovani [11] = assay: Antimicrobial activity against Leishmania donovani amastigotes; type: functional, organism-based; how it was run: as §4
HepG2 = assay: as §3; type: cell-based; settings: hepg2, 72 h; how it was run: as §1

## O=[N+]([O-])c1c(CS(=O)(=O)c2ccccc2)nc2c(Br)cc(Br)cn12
[1]; J774.1 cells
  CC50 at 72 h: > 25 µM
[2]
  Ratio IC50: 3
Leishmania infantum
  IC50: 3.3 µM
[3]
  CC50 at 72 h: > 31 µM
Leishmania donovani [4]; Leishmania donovani, MHOM/IN/00/DEVI, 72 h, read-out: IC50
  IC50: 1.8 µM
[5]
  Ratio IC50: 8.9
Leishmania donovani [6]
  IC50: 5.5 µM
[7]
  Ratio CC50/IC50: >17.2
[8]
  Ratio CC50/IC50: >13.4
Plasmodium falciparum
  IC50: 16 µM
[9]
  Ratio IC50: 4.8

## CSc1ccc(OCc2ncc([N+](=O)[O-])n2C)cc1 [FEXINIDAZOLE]
Leishmania donovani [10]
  IC50: 5.6 µM
Leishmania donovani [11]
  IC50: 2.8 µM

## COc1ccc(Sc2c([N+](=O)[O-])cc(C#N)cc2[N+](=O)[O-])cc1
Leishmania donovani [11]
  IC50: 0.7 µM

## O=[N+]([O-])c1c(CS(=O)(=O)c2ccccc2)nc2ccc(-c3cccc(C(F)(F)F)c3)cn12
[1]; j774.1, 72 h
  CC50: ND(Insoluble)
HepG2
  CC50: ND(Insoluble)
Leishmania donovani [4]
  IC50: ND(Insoluble)
